# Source: PubChem (several laboratories)
# Most compounds without a hit are left out; they make up all but 2.1% or so of the library.
# MC4R barr agon: agonists of human melanocortin 4 receptor (MC4R) beta-arrestin; U2OS MC4R beta-arrestin complementation, luminescence; percent of melanotan II response, DMSO zero; hit rate 0.98% among 360,000; activation, % at 8.9 µM; AID 540308; P32245;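 active = activation above a per-plate cutoff, the mean activation of sample wells on that plate plus 3 SD, cut at about 8% in these data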
# Target sequence (P32245 whole entry, looked up): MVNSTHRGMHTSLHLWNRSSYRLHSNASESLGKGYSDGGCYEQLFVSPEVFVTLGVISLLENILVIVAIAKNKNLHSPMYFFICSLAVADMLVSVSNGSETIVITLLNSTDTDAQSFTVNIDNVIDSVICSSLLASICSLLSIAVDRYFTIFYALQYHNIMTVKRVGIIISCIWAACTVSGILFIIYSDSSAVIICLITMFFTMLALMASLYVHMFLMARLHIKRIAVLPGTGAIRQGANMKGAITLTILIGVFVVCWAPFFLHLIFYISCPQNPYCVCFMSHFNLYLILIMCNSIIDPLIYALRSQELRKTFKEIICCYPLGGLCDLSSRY
# F508del corr: CFTR F508del correction in bronchial cells | CFBE cells, YFP halide quenching; stimulated with forskolin plus potentiator P3; % fluorescence drop versus neutral controls | AID 720511 | activity (quench increase), % at 7.58 µM | hit rate 0.36% among 350,000;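 active = mean added fluorescence quench of at least 8% versus neutral control, with both replicates also reaching 8%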;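 also: cells transiently co-express mutant CFTR-F508del with the halide-sensitive YFP; corrector assay measuring rescue of mutant channel to the surface after 24 h compound exposure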
# MC4R antagonist: human MC4R antagonism in cAMP assay; P32245; MC4R-expressing cells, MTII-stimulated cAMP, LANCE TR-FRET; inhibition, % at 6.5 µM; hit rate 0.48% among 360,000; AID 540295;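 active = inhibition above its plate's cutoff, the mean of tested wells on that plate plus 3 SD, cut at about 29% in these data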;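 also: 0% = Melanotan II alone and 100% = Melanotan II plus saturating MCL0020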
#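 Assay system: U2OS cells stably expressing human melanocortin 4 receptor (MC4R) / Dosing: 6.5 µM / Timing: compound 30 min, challenge 1 h, detection 1 h / Measured by: Eu-cAMP/anti-cAMP TR-FRET, emission 671 nm / Replicates: singlicate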
# SMARCA2 activ: activators of SMARCA2 function | MG213 cells, MMTV-luciferase reporter, dexamethasone, overnight | activation, % at 9.1 µM | hit rate 1% among 370,000 | AID 652017; in the data active = activation above about 7.8%;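 also: 0% = vehicle wells and 100% = reference activator wells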
# MC4R barr ag: human MC4R beta-arrestin agonism confirmation | shares compounds with MC4R barr agon | U2OS MC4R beta-arrestin recruitment, luminescence; scaled DMSO 0%, Melanotan II 100% | activation, % at 8.9 µM | hit rate 31% among 2,400 | AID 602192;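 active = mean activation across replicates above the hit cutoff set in the earlier primary screen, cut at about 8% in these data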
# MOR DOR agonist: OPRM1-OPRD1 heterodimer agonism counter-screen; shares compounds with MC4R barr agon; U2OS PathHunter beta-arrestin, beta-gal luminescence; percent of deltorphin B response, DMSO zero; activation, % at 9.2 µM; hit rate 5.8% among 2,400;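 active = mean activation across replicates exceeds the hit threshold derived in the earlier primary screen, cut at about 18% in these data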;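 also: 100% = deltorphin B at 0.9 µM final and 0% = DMSO alone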
# * hit, by the source's call; . = no result shown; ! = repeats disagree.
SMILES,MC4R barr agon,F508del corr,MC4R antagonist,SMARCA2 activ,MC4R barr ag,MOR DOR agonist
O=C(CCN1C(=O)S/C(=C\C=C\c2ccccc2)C1=O)Nc1ccc(O)cc1,2.3,-0.4,11.8,2.4,.,.
C=CCN1C(=O)/C(=C2/Sc3ccc(OC)cc3N2C)SC1=Nc1ccccc1,-3.0,-1.4,1.1,1.4,.,.
C/C(=N\NC(=O)Nc1ccccc1)c1ccc2ccccc2c1,20.7*,.,-0.5,-0.5,3.8,6.5
C=CCn1c(O)c(C2=c3ccccc3=NC2=O)s/c1=N/c1nccs1,10.4*,0.8,-4.2,0.7,-0.4,3.9
NC(=O)CC(NC(=O)c1ccccc1)c1ccc(NCCc2cccc(F)c2)c([N+](=O)[O-])c1 (configuration not stated),-1.1,2.2,4.6,-1.0,.,.
Cn1c(CNC(=O)c2ccc(Cl)cc2)nnc1SCC(=O)Nc1sc2c(c1C#N)CCCC2,17.0*,.,-0.6,-1.7,1.1,4.1
O=C(NC(=S)Nc1ccc(N2CCOCC2)cc1)c1ccc(Cl)cc1,13.9*,.,2.0,-2.5,1.7,1.8
c1ccc(Cc2nnc(-c3ccccc3)o2)cc1,15.3*,.,4.3,2.9,24.6*,19.4*
COc1ccc(-c2csc(NC(=O)COC(=O)c3ccco3)n2)cc1,11.5*,-2.1,6.9,-0.4,3.6,3.0
Cc1ccc(S(=O)(=O)N2[C@@H](c3ccc(C(C)(C)C)cc3)C(C(=O)O)=CC[C@H]2c2ccc(C(C)C)cc2)cc1,19.8*,-5.7,9.3,-5.1,15.3*,5.0
Cc1cc(C(=O)N(C)Cc2ccc(Br)cc2)no1,1.2,.,10.4,-9.3,.,.
COc1ccc(-n2nnc3c(=O)n(Cc4ccccc4C)cnc32)cc1,-1.3,0.9,-0.9,.,.,.
CCOC(=O)c1sc(NC(=O)CC)nc1C,-1.0,2.2,2.0,-1.1,.,.
CCOCCOC(=O)c1ccc(-n2cnc(C)n2)nc1,0.1,2.0,9.9,-3.7,.,.
CC1CCC(C(C)C)C(OC(=O)Cn2c(-c3ccc(Br)cc3)[n+](C)c3ccccc32)C1 (configuration not stated),11.8*,1.0,-1.7,-8.3,13.3*!,7.1
COc1ccc(CNC(=O)c2ccccc2SC)cc1,-1.8,.,-1.0,0.3,.,.
CCc1cnc(Nc2nc(C(N)Cc3ccc(Cl)cc3)cs2)nc1 (configuration not stated),0.4,-2.9,-5.9,-3.0,.,.
Cc1cc(-c2nc3ccccc3s2)ccc1N,-0.7,-2.6,8.0,-0.4,.,.
COC(=O)CSc1nnc(SCc2ccc(OC)cc2)s1,1.6,.,4.2,-9.7,.,.
Cc1ccccc1OCC(=O)Nc1sc2c(c1C#N)CCC2,16.7*,-5.5,17.4,1.0,1.6,3.5
O=C(Cc1ccccn1)NCC[C@H]1CC[C@H](NC(=O)Nc2ccc(F)cc2)[C@H](CO)O1,.,1.9,.,.,.,.
CC1CCc2sc(C(=O)OCC(=O)NCc3ccc(F)cc3)cc2C1 (configuration not stated),13.0*,.,-23.8,-0.8,2.0,3.8
CCOc1ccccc1C(=O)NCC(=O)NCCSc1ccc(Br)cc1,14.6*,1.1,-1.6,-1.7,1.8,5.0
Cc1cc(N2CCN(c3ccccc3)CC2)nc2ccccc12,1.6,-5.0,-2.1,-0.7,.,.
O=C(COC(=O)/C=C/c1ccc([N+](=O)[O-])cc1)NC(c1ccccc1)c1ccccc1,11.5*,.,5.5,-5.0,2.0,0.7
SMILES,MC4R barr agon,F508del corr,MC4R antagonist,SMARCA2 activ,MC4R barr ag,MOR DOR agonist
O=C(C1CCOCC1)N1C[C@H]2[C@@H](c3ccccc31)[C@@H](CO)N2C(=O)c1ccccc1,.,0.1,.,.,.,.
CC(C)C(=O)Nc1ccc2c(c1)C(=O)N(C)[C@@H]1CC[C@H](CC(=O)NCc3cccc(F)c3)O[C@H]1CO2,.,-2.8,.,.,.,.
Cc1ccc(S(=O)(=O)N2CCC(C(=O)Nc3nnc(C4CCCC4)s3)CC2)cc1,1.4,-2.6,1.3,-3.9,.,.
CC(C)c1ccc(/C=N/n2nnnc2Nc2ccccc2)cc1,10.7*,.,12.7,-0.1,14.6*,6.7
C[C@H](CO)N1C[C@H](C)[C@@H](CN(C)S(=O)(=O)c2cccs2)Oc2ccc(NS(=O)(=O)c3cccs3)cc2C1=O,.,-3.6,.,.,.,.
Cc1nnc(NC(=O)c2sc3ccccc3c2Cl)s1,-3.0,.,13.5,4.9,.,.
O=C(O)C[C@H]1C[C@@H]2c3cc(NC(=O)C4CCOCC4)ccc3O[C@@H]2[C@H](CO)O1,.,-0.4,.,.,.,.
CCOC(=O)c1ccc(Cl)c(NC(=O)c2ccc(-c3ccccc3)cc2)c1,12.8*,-2.0,-19.3,-0.1,3.9,16.5
Cc1ccc2nc(-c3ccccc3)c(Cc3ccsc3)n2c1,.,3.5,.,3.7,.,.
Cc1cc(OCC(=O)Nc2sc3c(c2C#N)CC(C)(C)NC3(C)C)c(C(C)C)cc1Cl,13.6*,5.2,3.8,1.0,8.5*,7.5
COC(=O)Cn1c2ccc(OC)cc2c2nc3ccccc3nc21,0.7,.,-4.1,0.6,.,.
Nc1ncnc(Sc2ccccc2)c1[N+](=O)[O-],0.4,.,-3.3,0.5,.,.
COc1ccc2c3c(n(C)c2c1)[C@H](CO)N(C(=O)c1cccnc1)CC31CN(C)C1,.,2.1,.,.,.,.
Clc1ccc(/C=C\c2nccc3c2[nH]c2ccccc23)cc1,14.0*,1.4,8.3,0.1,3.8,11.0
C[C@@H](NC(=O)C[C@H]1CC[C@@H](NC(=O)C2CCOCC2)[C@@H](CO)O1)c1ccccc1,.,1.1,.,.,.,.
Cc1ccc(C)c(Cn2cnc3c(nnn3-c3ccc(F)cc3)c2=O)c1,13.4*,.,0.7,1.9,-0.2,2.3
FC(F)(F)c1cccc(NC(=S)NC(c2ccccc2)c2ccccc2)c1,10.3*,-0.2,10.5,-3.8,5.6,10.4
CCn1c(COc2ccc3c(c2)OCO3)nnc1SCC(=O)c1ccc(Cl)cc1,9.9*,.,-7.3,-1.8,1.7,3.9
Cc1ccc2nsnc2c1NC(=O)c1sc2ccccc2c1Cl,12.9*,.,6.0,-3.0,3.5,4.3
C[C@H](CO)N1C[C@H](C)[C@H](CN(C)Cc2ccc(C(=O)O)cc2)Oc2ccc(NS(=O)(=O)c3ccccc3)cc2CC1=O,.,-0.4,.,.,.,.
CN(C)CCOc1ccc(-c2c(-c3ccccc3)sc3ccccc23)cc1,22.6*,-2.2,14.7,-0.8,38.4*,17.3
O=C(NCC1OCCc2ccccc21)c1cc(COc2ccc(F)cc2Cl)on1 (configuration not stated),14.5*,1.4,-1.3,-1.9,5.8,7.5
